The list is not random: actives were taken first. Their share in the collection is about 2.9%.
NALP1 inh: NALP1 inflammasome inhibitors in reconstituted yeast, colorimetric, S. cerevisiae, triplicate retest; 280,000 tested, 0.61% active; S. cerevisiae NALP1/ASC/caspase-1 growth, X-gal OD620, 72 h; inhibition, % at 10 µM; in the data active = inhibition mostly above about 24%, no sharp cut-off; inactive = mostly below about 32%
NLRP3 yeast inh: NALP3 inflammasome inhibitors in reconstituted yeast, primary screen, luminescence, uHTS | Yeast reconstituted NLRP3/ASC/caspase-1, beta-gal luminescence, 24 h | inhibition, % at 10 µM | 330,000 tested, 0.39% active | AID 2825, 2010;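 active = inhibition of 50% or more; inactive = inhibition below 50%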
VIM-2 inh: VIM-2 metallo-beta-lactamase inhibitors, primary screen, biochemical, epi-absorbance readout, Pseudomonas aeruginosa enzyme; purified VIM-2, nitrocefin hydrolysis, epi-absorbance fluorescence; inhibition, % at 5.6 µM; 290,000 tested, 0.89% active;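 active = inhibition above the mean of all tested compounds plus 3 SD, cutoff set per screening run, cut at about 7.5% in these data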;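 also: red hydrolysis product quenches plate fluorescence so inhibitors raise well fluorescence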
IMP-1 inh-1: IMP-1 metallo-beta-lactamase inhibitors, primary screen, biochemical, epi-absorbance readout, Pseudomonas aeruginosa enzyme; metallo-beta-lactamase IMP-1 (Pseudomonas aeruginosa); purified IMP-1, nitrocefin hydrolysis, epi-absorbance fluorescence; inhibition, % at 5.6 µM; 290,000 tested, 0.45% active; AID 1556, 2009;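 active = inhibition above the mean plus 3 SD of all compounds in the same screening run, cut at about 4.5% in these data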
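System: purified recombinant IMP-1 beta-lactamase. Medium: Zinc- and detergent-supplemented HEPES buffer, pH 7.1. Compound: one 5.6 µM dose […]. Schedule: 15 min preincubation plus 25 min reaction at 25 °C. Technique: Epi-absorbance fluorescence, 480 nm excitation, 530 nm emission.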
PolyA inhibitor: polyadenylation inhibitors in yeast reporter cells, primary screen, luminescence, S. cerevisiae; activity score, % at 12 µM; S. cerevisiae SKY197-pL101 polyadenylation reporter, beta-gal luminescence; efflux-impaired pdr1/pdr3 knockout yeast; score 100 = 6 SD above DMSO; 300,000 tested, 0.02% active; AID 1875, 2009;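 active = lowest replicate activity score at least 50, where 100 means six control SD above control mean; inconclusive = lowest score under 50 but half or more replicates reach 50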;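 also: yeast exposed to compound for 9 h at 30 °C; higher score means more reporter readthrough which indicates perturbed polyadenylation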
Mot1-301 SUMO: yeast Mot1-301 growth rescue at high temperature, primary screen, SUMOylation pathway inhibitor project, S. cerevisiae, ATP luminescence, 38.5C; S. cerevisiae Mot1-301 growth rescue; percent above DMSO median, 100 means doubled; growth rescue, % at 18.8 µM; 320,000 tested, 1% active; AID 2716, 2010;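 active = every valid replicate shows activation above 250% relative to neutral control wells; inactive = the rest, any valid replicate at or below 250%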
IMP-1 inh-2: IMP-1 metallo-beta-lactamase inhibitors, confirmation, selectivity assay for selective VIM-2 inhibitor project, biochemical, epi-absorbance readout, triplicate. shares compounds with VIM-2 inh. purified IMP-1, nitrocefin hydrolysis, epi-absorbance fluorescence. inhibition, % at 5.6 µM. 1,300 tested, under 10 active; call rule not given here
VIM-2 FRET ctr: VIM-2 inhibitors in FRET format, confirmation, artefact control for selective VIM-2 inhibitor project, biochemical, epi-absorbance artifact exclusion; shares compounds with VIM-2 inh; purified VIM-2, CCF2 FRET substrate hydrolysis; inhibition, % at 5.6 µM; 1,300 tested, 23% active; AID 1857, 2009;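 active = inhibition above the mean of all tested compounds plus 3 SD, cut at about 19% in these data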
TEM-1 counter: TEM-1 serine beta-lactamase inhibitors, counter-screen for VIM-2 inhibitor project, biochemical, epi-absorbance, HTS | 1,300 tested, 3% active | shares compounds with VIM-2 inh | inhibition, % at 5.6 µM | Purified TEM-1, nitrocefin hydrolysis, epi-absorbance fluorescence;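 active = inhibition above that campaign's mean inhibition plus 3 SD, cut at about 0.46% in these data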
Target sequence (P62593 whole entry, looked up): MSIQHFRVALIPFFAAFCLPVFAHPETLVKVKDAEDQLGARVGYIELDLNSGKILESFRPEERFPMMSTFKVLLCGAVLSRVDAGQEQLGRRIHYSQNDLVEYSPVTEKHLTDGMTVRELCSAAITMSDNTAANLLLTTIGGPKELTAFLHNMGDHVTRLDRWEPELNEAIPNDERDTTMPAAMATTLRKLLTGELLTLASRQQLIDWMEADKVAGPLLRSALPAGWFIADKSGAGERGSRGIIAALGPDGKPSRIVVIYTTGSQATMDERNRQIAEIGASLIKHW
VIM-2 confirm 2: VIM-2 metallo-beta-lactamase inhibitors, confirmation, biochemical, epi-absorbance, hits shared with IMP-1 screen. purified VIM-2, nitrocefin hydrolysis. shares compounds with VIM-2 inh. inhibition, % at 5.6 µM. AID 2187, 2009. 1,300 tested, 96% active;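 active = inhibition of the VIM-2 beta-lactamase enzyme above about 11% from the earlier first-round screen, limit read from the data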
Each line names hits and unclear results; the compound was inactive in the other large screens (follow-up assays come after a bar, where shown).

O=C(CN1C(=O)NC2(CCCCC2)C1=O)NCCc1ccccc1	none (no result: NALP1 inh, VIM-2 inh, IMP-1 inh-1, PolyA inhibitor)
CCCC(C)C(=O)Nc1ncc(S(=O)(=O)c2ccc([N+](=O)[O-])cc2)s1 (stereo unspecified)	none
Cc1nnc(SCC(=O)Nc2nccs2)n(N)c1=O	none
Cc1cc(C)n(-c2ccc([N+](=O)[O-])cc2-c2nn[nH]n2)n1	VIM-2 inh 26 | IMP-1 inh-2 inactive | VIM-2 FRET ctr 53 | TEM-1 counter inactive | VIM-2 confirm 2 33
CN1CCN(c2ccc(-c3ccc4ccccc4n3)cc2)CC1	VIM-2 inh 68 (no result: NLRP3 yeast inh, Mot1-301 SUMO) | IMP-1 inh-2 inactive | VIM-2 FRET ctr inactive | TEM-1 counter inactive | VIM-2 confirm 2 81
CCCCc1c(O)nc(SCC(=O)N2CCOCC2)n(-c2ccccc2C)c1=O	none (no result: Mot1-301 SUMO)
CC1CCCC(C)N1C(=O)CSc1nnc(NC(=O)c2cccs2)s1 (stereo unspecified)	VIM-2 inh 20 | IMP-1 inh-2 inactive | VIM-2 FRET ctr 52 | TEM-1 counter inactive | VIM-2 confirm 2 37
C[n+]1ccc(/C=N/Nc2nc(Cl)c(C#N)c(Cl)c2Cl)cc1	VIM-2 inh 43 | IMP-1 inh-2 inactive | VIM-2 FRET ctr 34 | TEM-1 counter inactive | VIM-2 confirm 2 53
CN(/N=C/c1cccc(Br)c1)C1=NS(=O)(=O)c2ccccc21	VIM-2 inh 16 | IMP-1 inh-2 inactive | VIM-2 FRET ctr inactive | TEM-1 counter inactive | VIM-2 confirm 2 23
COc1ccc(-c2ccc(CNCc3ccccn3)o2)cc1Cl	VIM-2 inh 55 (no result: NLRP3 yeast inh) | IMP-1 inh-2 inactive | VIM-2 FRET ctr inactive | TEM-1 counter inactive | VIM-2 confirm 2 67
O=C(COC(=O)c1cncc(Br)c1)NCc1ccc(F)cc1	none
Cc1cccn2c(=O)c3cc(C(=O)NCCN4CCOCC4)n(C)c3nc12	VIM-2 inh 19 | IMP-1 inh-2 inactive | VIM-2 FRET ctr inactive | TEM-1 counter inactive | VIM-2 confirm 2 28
O=C1CNC(=S)N1CCc1ccccc1Cl	none (no result: NALP1 inh)
COc1ccc(/C=N/NC(=S)Nc2cccc(C(=O)O)c2)cc1OC	VIM-2 inh 13 | IMP-1 inh-2 inactive | VIM-2 FRET ctr inactive | TEM-1 counter inactive | VIM-2 confirm 2 inactive
COc1ccc(-c2cc(C(F)(F)F)nc(N3CCN(C)CC3)n2)cc1OC	VIM-2 inh 18 | IMP-1 inh-2 inactive | VIM-2 FRET ctr inactive | TEM-1 counter inactive | VIM-2 confirm 2 30
CCOc1cc(N2CCOCC2)c(OCC)cc1NC(=O)c1ccc(-n2ccnc2)c([N+](=O)[O-])c1	VIM-2 inh 68 | IMP-1 inh-2 inactive | VIM-2 FRET ctr inactive | TEM-1 counter inactive | VIM-2 confirm 2 75
Cc1nc(NC2=NCN(Cc3cccnc3)CN2)nc2ccccc12	none (no result: NLRP3 yeast inh, VIM-2 inh, IMP-1 inh-1, PolyA inhibitor, Mot1-301 SUMO)
CCOC(=O)c1c(-c2ccccc2)oc2ccc(OCC(O)CNCCN(C)C)cc12 (stereo unspecified)	VIM-2 inh 25 | IMP-1 inh-2 inactive | VIM-2 FRET ctr 20 | TEM-1 counter inactive | VIM-2 confirm 2 38
O=C(CSc1nnc(NC(=O)c2ccccc2[N+](=O)[O-])s1)NC1CCCC1	VIM-2 inh 15 | IMP-1 inh-2 inactive | VIM-2 FRET ctr 32 | TEM-1 counter inactive | VIM-2 confirm 2 19
Cc1cc(-c2ccc(/C=N/n3cnnc3)o2)ccc1Cl	VIM-2 inh 14 | IMP-1 inh-2 inactive | VIM-2 FRET ctr inactive | TEM-1 counter inactive | VIM-2 confirm 2 37
CCOc1cc2nc(-c3ccc(OC)c(OC)c3)nc(NCCCN3CCOCC3)c2cc1OC	VIM-2 inh 26 | IMP-1 inh-2 inactive | VIM-2 FRET ctr inactive | TEM-1 counter inactive | VIM-2 confirm 2 49
COC(=O)c1c(C)cc(C)n2c1nc1ccccc12	VIM-2 inh 15 | IMP-1 inh-2 inactive | VIM-2 FRET ctr inactive | TEM-1 counter inactive | VIM-2 confirm 2 28
COc1ccc(C(CNC(=O)C(Cc2ccccc2)NC(N)=O)N(C)C)cc1 (stereo unspecified)	none
CCN(CC)CCSc1nnc2c3cc(C)ccc3n(Cc3ccccc3)c2n1	VIM-2 inh 23 | IMP-1 inh-2 inactive | VIM-2 FRET ctr inactive | TEM-1 counter inactive | VIM-2 confirm 2 43
COc1ccc(-n2c(C(C)n3nc(C)c([N+](=O)[O-])c3C)n[nH]c2=S)cc1 (stereo unspecified)	none
CC1=NN(C(=O)c2ccco2)C(O)(c2ccccc2)C1 (stereo unspecified)	none
CCOc1ccc(NC(=O)CCN2C(=O)c3ccccc3C2=O)cc1	none
c1ccc(CCNc2ncnc3ccccc23)cc1	none
C[C@H](CO)N1C[C@H](C)[C@@H](CN(C)S(=O)(=O)c2cccs2)Oc2c(NC(=O)NC3CCCCC3)cccc2C1=O	none (no result: NALP1 inh, VIM-2 inh, IMP-1 inh-1, PolyA inhibitor)
Cc1cc(=O)oc2c(C)c(OC(C)C(=O)NCCCn3ccnc3)ccc12 (stereo unspecified)	VIM-2 inh 16 | IMP-1 inh-2 inactive | VIM-2 FRET ctr inactive | TEM-1 counter inactive | VIM-2 confirm 2 31
CNc1snc(C)c1C(=O)OC(C)C(=O)NCc1ccccc1 (stereo unspecified)	none (no result: NALP1 inh, VIM-2 inh, IMP-1 inh-1, PolyA inhibitor, Mot1-301 SUMO)
CCn1c(=O)n(CC(=O)NCC2CCCO2)c(=O)c2c3c(sc21)COC(C)(C)C3 (stereo unspecified)	none
O=C(c1cn(-c2ccccc2)nc1-c1ccccc1)N1CCN(c2ccccn2)CC1	none
CCN1CCN(CCCNC(=O)c2ccccc2NC(=O)C2=C(C)OCCS2)CC1	none
CC(NC(=O)CCCCCN1C(=O)c2ccccc2C1=O)c1ccc2c(c1)CCCC2 (stereo unspecified)	none
CCCCOC(=O)c1cc(-c2ccc(/C=N/n3cnnc3)o2)ccc1Cl	VIM-2 inh 22 (no result: NALP1 inh) | IMP-1 inh-2 inactive | VIM-2 FRET ctr inactive | TEM-1 counter inactive | VIM-2 confirm 2 54
CC(C)Cn1c(SCC(=O)N2CCOCC2)nc2ccccc2c1=O	none (no result: NALP1 inh, VIM-2 inh, IMP-1 inh-1, PolyA inhibitor, Mot1-301 SUMO)
O=C(NN=C1CCC(c2ccccc2)CC1)c1cc2c(s1)CCCC2 (stereo unspecified)	none
